# SKKanGAS inh: S. pyogenes SKKanGAS growth inhibitors in kanamycin, primary screen, streptokinase expression inhibitor project, SKKanGAS strain, BacTiter-Glo luminescence | 6 h | inhibition, % at 7.5 µM | AID 1662, 2009 | 300,000 compounds, 1.3% hits;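 active = mean replicate score, as percent of positive control median, at least 50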;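 note: strain carries kanamycin resistance gene driven by streptokinase promoter and grows in 40 µg/ml kanamycin; loss of luminescence reflects streptokinase promoter inhibition or plain growth inhibition; 0% = median of DMSO wells and 100% = positive control at its reference dose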
# Rtt109 Vps75: inhibitors of C. albicans Rtt109/Vps75 HAT, primary screen, biochemical, ThioGlo CoA-SH fluorescence, plate reader | Histone acetyltransferase RTT109 (Candida albicans (strain SC5314 / ATCC MYA-2876)), … | purified Rtt109/Vps75, 4 h | inhibition, % at 34.9 µM | 330,000 compounds, 0.16% hits;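 active = inhibition of at least 50% in every replicate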
# Target sequence (Q5AAJ8 whole entry, looked up): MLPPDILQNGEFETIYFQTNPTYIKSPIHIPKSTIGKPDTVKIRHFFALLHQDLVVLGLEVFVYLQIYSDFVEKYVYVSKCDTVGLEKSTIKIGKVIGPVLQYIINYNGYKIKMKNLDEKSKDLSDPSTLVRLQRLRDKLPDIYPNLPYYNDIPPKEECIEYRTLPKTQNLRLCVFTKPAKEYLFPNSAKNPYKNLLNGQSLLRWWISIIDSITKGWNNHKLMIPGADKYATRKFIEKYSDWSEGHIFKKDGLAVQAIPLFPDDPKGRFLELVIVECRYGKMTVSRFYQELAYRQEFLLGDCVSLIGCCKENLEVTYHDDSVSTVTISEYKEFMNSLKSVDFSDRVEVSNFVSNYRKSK
# PfHsp90 set2: growth inhibition of PfHsp90-expressing yeast, primary screen, antimalarial PfHsp90 inhibitor project, S. cerevisiae, BacTiter-Glo luminescence, single point, set 2. inhibition, % at 9.4 µM. 310,000 compounds, 0.32% hits. BacTiter-Glo ATP, 48 h; yeast lacking PDR1 and PDR3 efflux regulators;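 active = every replicate shows inhibition above about 80%, whatever the replicate mean, limit read from the data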;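 note: 0% = DMSO neutral controls and 100% = 20 µM radicicol positive controls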
# FN deposition inh: inhibitors of fibronectin matrix deposition, primary screen, AH1F cells, Alexa488-fibronectin fluorescence, plate reader; 350,000 compounds, 0.086% hits; inhibition, % at 12.6 µM; AH1F fibroblasts, overnight;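 active = mean inhibition across replicates of 30% or more, regardless of how many single replicates reach that level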;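 note: positive control wells lacked labelled fibronectin entirely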
#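 Material: AH1F fibroblasts assembling fluorescent fibronectin matrix; amount: 10000 AH1F cells/well; medium: DMEM, 2% serum; reagent: Alexa488-fibronectin, 24 nM final in well; dosing: single compound dose, delivered by pin transfer; incubation: 1 h adhesion, overnight exposure; detection: fluorescence after three HBSS washes, excitation 485 nm, emission 525 nm; measure: fibronectin deposition inhibition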
# CSC inhib: cancer stem cell viability inhibitors, primary screen, luminescence. cancer stem cell-like cells viability. inhibition, % at 7.5 µM. 300,000 compounds, 1.1% hits. AID 2717, 2010; in the data active = inhibition above about 75%; tested in HMLE shEcad cells
# PglD inh: C. jejuni PglD acetyltransferase inhibitors, primary screen, biochemical, DTNB colorimetric, single point; purified PglD enzyme, DTNB colorimetric CoA detection; AID 602405, 2012; 360,000 compounds, 0.098% hits; inhibition, % at 12.5 µM; in the data active = inhibition above about 16%, passing the limit was not always enough
# * = called active by the depositor; u = inconclusive; x = not tested or not shown. In the library only some 1.7% were active in any assay of this set; here they are far more common.
SMILES,SKKanGAS inh,Rtt109 Vps75,PfHsp90 set2,FN deposition inh,CSC inhib,PglD inh
COc1ccccc1C(=O)NCC(=O)N=Nc1c(O)n(C(C)C)c2ccccc12,3,64*,-10,8,-1,-2
COCCCn1c(SCc2ccccc2)nc2cc(OC)c(OC)cc2c1=N,8,x,x,x,68,0
Cc1nn(-c2ccccc2)c(C)c1/C=N/NC(=O)c1cc(-c2ccccc2)n[nH]1,30,-2,x,x,73,x
CC(C)(C)C1CCc2c(sc(NC(=O)CSc3ncn[nH]3)c2C#N)C1 (stereo not drawn),-2,2,7,7,93*,0
Cc1ncc(CO)c(/C=N/NC(=O)c2cc(Br)ccc2O)c1O,92*,4,-28,4,13,x
Cc1noc(C)c1NC(=O)Nc1cccc2c1O[C@H](CN(C)S(C)(=O)=O)[C@@H](C)CN([C@@H](C)CO)C2=O,x,x,x,x,x,0
O=C(Oc1coc(CSc2ncccn2)cc1=O)c1cccc([N+](=O)[O-])c1,-11,1,-37,-10,-15,x
COc1ccccc1NC(=O)c1c(Nc2ccccc2F)sc(C(=O)Nc2cccc(Cl)c2)c1N,28,-5,-12,-7,83*,-6
C[C@H]1CN([C@@H](C)CO)C(=O)Cc2cc(NC(=O)Nc3ccc(C(F)(F)F)cc3)ccc2O[C@H]1CN(C)C(=O)Nc1cccc2ccccc12,x,x,x,x,x,0
CCOc1ccc2nc(N3C(=O)C(O)=C(C(=O)c4ccco4)C3c3ccco3)sc2c1 (stereo not drawn),x,-1,15,x,16,x
CCOc1ccc(NCc2cc3c(C(C)(C)C)nn(-c4ccccc4)c3[nH]c2=O)cc1,-7,7,103*,x,21,0
O=C(CCCN1C(=O)/C(=C/c2ccco2)SC1=S)Nc1ccccc1C(=O)O,1,19,-98,-2,9,x
CO[C@H]1CN(C)C(=O)c2cc(NS(C)(=O)=O)ccc2OC[C@@H](C)N(CCC(F)(F)F)C[C@H]1C,x,x,x,-11,x,1
Cc1cc(C)c(C(=O)/C=C/C=C/c2ccccc2)c(=O)[nH]1,28,10,33,-1,1,x
Cc1[nH]n(-c2ccccc2)c(=O)c1/C=N/NC(=O)c1ccccc1F,90*,-3,-4,-2,x,6
O=C(/C=C/c1ccco1)NCCc1ccccc1,-19,4,17,2,x,1
Cc1occc1C(=O)NNC(=O)COc1ccc(Br)cc1Br,-7,5,-1,-7,1,-2
CC=Cc1ccc2n(c1=O)C[C@@H]1[C@@H](CO)[C@H](C(=O)NCc3ccccc3F)N(CCC)[C@H]21 (mixture of isomers),x,x,x,x,x,-3
COC(=O)C[C@H]1CC[C@@H]2[C@@H](COc3ccc(NC(=O)Cc4cccs4)cc3C(=O)N2C)O1,x,x,x,40*,x,1
Cc1ccc(S(=O)(=O)N(C)C[C@@H]2Oc3ccc(NC(=O)Nc4ccc(F)cc4)cc3C(=O)N([C@@H](C)CO)C[C@@H]2C)cc1,x,x,x,x,x,2
CCn1c(=O)c(C(=O)NNC(=O)c2ccccc2F)c(O)c2ccccc21,90*,7,5,3,13,-1
O=C(Nc1nnc(-c2ccc3c(c2)CCCC3)o1)c1ccccc1,94*,10,2,2,92*,-4
Cc1noc(C)c1S(=O)(=O)Nc1ccc2c(c1)C(=O)N([C@@H](C)CO)C[C@@H](C)[C@H](CN(C)CC1CCCCC1)O2,x,x,x,x,x,6
COc1cccc(C(=O)NC(=S)N2CCN(c3ccc(C(F)(F)F)cc3[N+](=O)[O-])CC2)c1,70*,2,-17,x,-8,2
CCCCCCOc1ccc(N2C(=O)CC(N3CCC(C(=O)OCC)CC3)C2=O)cc1 (stereo not drawn),-2,4,106*,x,16,-1
SMILES,SKKanGAS inh,Rtt109 Vps75,PfHsp90 set2,FN deposition inh,CSC inhib,PglD inh
N#C/C(=C\c1ccc([N+](=O)[O-])o1)c1nc2ccccc2[nH]1,31,x,x,5,u,x
N#Cc1ccc(-c2ccc3c(c2)[C@@H]2[C@@H](CCN2S(=O)(=O)c2cccc(F)c2)[C@H](CO)N3)cc1,x,x,x,31*,x,0
Cc1nn(C(=O)c2cccnc2)c(C)c1Sc1ccc(Br)cc1,63*,0,11,x,-1,-12
COc1cc(CN2CCN(C(c3ccccc3)c3ccccc3)CC2)cc(OC)c1OC,1,0,15,-2,2,-5
COc1ccc(/C=C2\Sc3ccc(C(=O)NCc4cccnc4)cc3N(C)C2=O)cc1OC,66*,9,12,4,31,-6
O=C(Cc1cccs1)Nc1cccc(-c2nc3cc4ccccc4cc3[nH]2)c1,72*,5,24,1,99*,x
O=C(OCC(=O)N1CCCc2ccccc21)c1cnc(Cl)c(Cl)c1,-9,6,21,-1,2,x
Cc1[nH]n(-c2ccccc2)c(=O)c1/C=N\NC(=O)C1COc2ccccc2O1 (stereo not drawn),65*,10,8,-1,8,x
NS(=O)(=O)c1cccc(NC(=O)CCN2C(=O)C3CCCCC3C2=O)c1 (stereo not drawn),x,-6,-9,33*,x,-1
Cn1c(=O)c(C(=O)NNC(=O)c2ccc(Br)cc2)c(O)c2ccccc21,92*,-9,-1,-3,u,-2
CCCC#Cc1ccc2c(c1)[C@@H]1[C@@H](CCN1C(=O)C1CCCCC1)[C@@H](CO)N2,x,x,x,-6,x,x
C[C@H]1CN([C@@H](C)CO)C(=O)c2ccccc2-c2ccccc2CO[C@@H]1CN(C)S(=O)(=O)c1cccc(C#N)c1,x,x,x,0,x,0
CC(C)=CCc1cc2c(=O)c3c(O)c4c(cc3oc2c(O)c1O)OC(C)C4(C)C (stereo not drawn),103*,x,x,x,5,x
O=C(Nc1ccc(OC(F)(F)F)cc1)C1CCCN(S(=O)(=O)c2cnc[nH]2)C1 (stereo not drawn),99*,-1,-5,x,-13,-1
Cc1ccc(S(=O)(=O)Nc2ccc(-c3nnc(SCc4ccccc4Cl)o3)cc2)cc1,8,-4,10,1,88*,x
COc1ccc2c(c1)CCc1c(C(=O)N3CC4(C)CC3CC(C)(C)C4)noc1-2 (stereo not drawn),17,2,12,1,95*,4
CCOc1cccc(/C=C/c2ccc3cccc(O)c3n2)c1O,107*,-8,-126,12,57,5
COc1cccc(-c2ccc3n(c2=O)C[C@@H]2[C@@H](CO)[C@H](C(=O)NCC4CC4)[C@H]3N2S(C)(=O)=O)c1,x,x,x,2,x,-2
Cc1ccc(C#N)c(SCc2nnc(-c3ccc(Cl)cc3)o2)n1,-4,58*,-18,x,8,-3
Nc1ccccc1C(=O)NNC1=C(C(=O)C(F)(F)F)CCC1,-2,-1,3,-9,19,-2
O=c1[nH]c2ccc(Cl)cc2c(-c2ccccc2)c1SC(=S)N1CCCCC1,66*,-2,-68,x,28,x
